Hits are enriched below; roughly 2.7% of the tested compounds scored in any of these assays.
SIAE primary: inhibitors of human sialic acid acetylesterase SIAE; inhibition, % at 9.66 µM; Q9HAT2; SIAE FP-Rh probe binding, fluorescence polarization; 370,000 tested, 0.69% active;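 active = inhibition above a cutoff: mean of compounds within the control limits plus 3 SD of those, cut at about 17% in these data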
HTRA1 inh: HTRA1 (human) protease inhibition. 340,000 tested, 0.5% active. recombinant HTRA1, FP-rhodamine activity-based probe, fluorescence polarization. inhibition, % at 5.96 µM. Q92743; in the data active = inhibition above about 36%
TCR-CD3 inh: blocks the human TCR-CD3 interaction. TAMRA-labeled TCR probe fluorescence, biochemical. inhibition, % at 9.4 µM. 360,000 tested, 0.37% active; in the data active = inhibition above about 19%;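 note: recombinant mutant TCR 2C K166C tagged with TAMRA read by polarization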
PRMT1 inh: inhibitors of human PRMT1. Q99873. recombinant PRMT1, activity-based probe fluorescence polarization. inhibition, % at 2.79 µM. 370,000 tested, 1.3% active;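 active = inhibition above about 21% made by adding two undisclosed values, limit read from the data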
Target sequence (Q99873 whole entry, looked up): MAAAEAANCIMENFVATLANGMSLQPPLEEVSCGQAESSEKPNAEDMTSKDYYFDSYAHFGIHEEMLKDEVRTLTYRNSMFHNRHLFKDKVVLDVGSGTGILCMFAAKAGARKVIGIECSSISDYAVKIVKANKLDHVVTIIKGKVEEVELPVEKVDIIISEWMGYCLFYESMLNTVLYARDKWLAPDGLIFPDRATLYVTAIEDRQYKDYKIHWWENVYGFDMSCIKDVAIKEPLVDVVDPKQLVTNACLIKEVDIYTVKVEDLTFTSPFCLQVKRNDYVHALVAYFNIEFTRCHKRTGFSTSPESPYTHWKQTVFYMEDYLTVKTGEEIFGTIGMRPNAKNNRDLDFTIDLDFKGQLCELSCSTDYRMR
ABHD4 inh: inhibits mouse alpha/beta hydrolase domain 4 | Q8VD66 | 370,000 tested, 0.54% active | inhibition, % at 8.92 µM | purified mABHD4, FP-Rh probe fluorescence polarization;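 active = inhibition exceeding the mean over every tested compound plus 3 SD, cut at about 30% in these data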
Target sequence (Q8VD66 whole entry, looked up, the tested form may be a part): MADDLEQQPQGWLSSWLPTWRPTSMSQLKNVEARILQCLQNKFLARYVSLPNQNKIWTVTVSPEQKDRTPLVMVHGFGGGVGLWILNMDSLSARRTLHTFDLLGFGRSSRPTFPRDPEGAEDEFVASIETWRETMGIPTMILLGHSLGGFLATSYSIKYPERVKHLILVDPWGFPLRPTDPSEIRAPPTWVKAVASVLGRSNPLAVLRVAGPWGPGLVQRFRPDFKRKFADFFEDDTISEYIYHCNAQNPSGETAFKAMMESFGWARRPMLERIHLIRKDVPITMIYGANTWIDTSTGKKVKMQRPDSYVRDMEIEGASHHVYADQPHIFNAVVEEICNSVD
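Test system: mouse ABHD4 enzyme, wild type. Reagent: FP-Rh fluorescent activity-based probe, added after compound pre-incubation. Timing: pre-incubation 45 min, probe exposure 60 min, at 25 °C. Technique: FP readout, ex 525 nm / em 598 nm. Benchmarks: high control S159A mutant with DMSO, low control median of compound wells.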
ABHD4 confirm: confirmation of mouse ABHD4 inhibitors. shares compounds with ABHD4 inh. purified mABHD4, FP-Rh probe fluorescence polarization. inhibition, % at 8.92 µM. 1,800 tested, 55% active;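 active = mean inhibition across replicates above the hit cutoff set in the primary screen, cut at about 30% in these data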
Large screens that a line does not name were inactive (follow-up assays come after a bar, where shown).

CNc1ccc(/C=C(\CCC(=O)O)c2nc3ccccc3s2)cc1[N+](=O)[O-]	ABHD4 inh 47.4 | ABHD4 confirm 54.3
COc1ccc(-c2c(Cc3ccccc3)nc(NC(=O)c3ccccc3)n2C)cc1	none (no result: HTRA1 inh, TCR-CD3 inh)
CC1=NN(Cc2ccccc2)C(=O)C1C(c1ccc(Cl)cc1)C(C#N)C#N (stereo not given)	ABHD4 inh 83 | ABHD4 confirm inactive
COc1cc(C2C(C#N)=C(N)N(c3cccnc3)C3=C2C(=O)CCC3)ccc1O (stereo not given)	none
CCCCNc1c(-c2ccc(Sc3ccc(OC)cc3)cc2)nc2cc(C)ccn12	ABHD4 inh 39 | ABHD4 confirm 39
Nc1ccc2c(c1)C(O)c1cccc(C(=O)O)c1-2 (stereo not given)	none
Cc1ccc(S(=O)(=O)N/N=C\c2cc3c(cc2Br)OCO3)cc1	none
O=C(NCCc1ccccc1Cl)[C@@H]1CCCN1C(=O)[C@@H](NC(=O)N1CCOCC1)c1ccccc1	none (no result: HTRA1 inh)
CC1(C)CC(NC(=O)c2ccc(Br)o2)CC(C)(C)N1	none
CC(CSc1nc2ccccc2s1)Cn1c(N2CCCC2)nc2c1c(=O)[nH]c(=O)n2C (stereo not given)	ABHD4 inh 39 | ABHD4 confirm 42
CC1=NN(Cc2ccccc2)C(=O)C1C(c1ccncc1)C(C#N)C#N (stereo not given)	none
O=C(O)CCCN1C(=O)/C(=C/C=C/c2ccco2)SC1=S	PRMT1 inh 42, ABHD4 inh 43 | ABHD4 confirm inactive
CCOC(=O)C1CCN(C2=C(NS(=O)(=O)c3ccc(Cl)cc3)C(=O)c3ccccc3C2=O)CC1	ABHD4 inh 41 | ABHD4 confirm 58
O=C(c1ccc(COCC(F)(F)F)o1)N1CCCC1	none
COc1ccc(OC)c(NC(=O)C(=O)/C=C(\O)c2cc(OC)ccc2OC)c1	ABHD4 inh 34.7 | ABHD4 confirm inactive
C=CCNc1nc2cc(-c3ccccc3C)sc2c(=O)n1C	none (no result: HTRA1 inh)
CC(C)N1CC2(CC(c3ccccc3C(F)(F)F)=NO2)CN1C(=O)c1ccco1 (stereo not given)	ABHD4 inh 31 | ABHD4 confirm inactive
COc1cc(O)cc2cc3c(c(O)c12)C(=O)CC(C)(O)O3 (stereo not given)	ABHD4 inh 38 | ABHD4 confirm inactive
Cc1cc([N+](=O)[O-])ccc1NC(=O)C(C)NC1CCCCC1 (stereo not given)	none
CCCC(C(=O)O)N1C(=O)/C(=C2\C(=O)N(C)c3ccccc32)SC1=S (stereo not given)	ABHD4 inh 41 | ABHD4 confirm 58
COC(=O)[C@]12CCCCC=C1N(Cc1ccc(Cl)cc1Cl)C(=O)[C@H](CC(=O)NCCC(C)C)C2	none (no result: HTRA1 inh)
O=C(NNC(=S)NC(=O)c1cccs1)c1ccc(NC(=O)c2ccccc2)cc1	none
CNc1c(NS(=O)(=O)c2ccc(Cl)cc2)c(=O)oc2ccccc12	none
C[C@H](NC(=O)c1ccccc1)C(=O)OCC(=O)Nc1ccc(Cl)cn1	none
CC1=CC2(O)OCCN(CCO)C2=CC1=O (stereo not given)	ABHD4 inh 30.2 | ABHD4 confirm inactive
O=C(O)CN1C(=O)/C(=C2\SC(=S)N(C(Cc3ccccc3)C(=O)O)C2=O)c2ccccc21 (stereo not given)	ABHD4 inh 56 | ABHD4 confirm 45
Cc1ccccc1C(=O)N1CCC(C(=O)NN2C(=O)NC3(CCC(C)CC3)C2=O)CC1 (stereo not given)	none
CC/C(C)=N/Nc1nc2c(c(=O)[nH]c(=O)n2C)n1Cc1ccccc1	ABHD4 inh 34 | ABHD4 confirm inactive
COc1ccc(Br)cc1CSC(=N)N	none
CC(=O)N1CCN(c2ccc(N3CCN(Cc4ccccc4)[C@H](C)C3)c(C)c2)[C@H](C)C1	none (no result: HTRA1 inh)
CN(C(=S)NC(=O)C1CC1)c1ccc(O)cc1	ABHD4 inh 30 | ABHD4 confirm inactive
CC(=O)Nc1cc(NC(C)=O)cc(C(=O)OCC(=O)c2ccc3c(c2)NC(=O)CO3)c1	ABHD4 inh 45.9 | ABHD4 confirm inactive
COc1ccc(NC(=O)C(c2cc3c(cc2[N+](=O)[O-])OCO3)N2CCN(C=O)CC2)cc1 (stereo not given)	ABHD4 inh 31 | ABHD4 confirm inactive
CCN1CCSc2ccc(C(=O)NCc3ccc(OC(C)C)cc3)cc21	none
CCOc1ccc(NS(=O)(=O)c2ccc(Cl)c(N=Nc3c(O)[nH]c(=S)[nH]c3=O)c2)cc1Br	ABHD4 inh 39 | ABHD4 confirm 52
Oc1cccc(-c2nnc(-c3cccc(O)c3)nn2)c1	ABHD4 inh 42 | ABHD4 confirm 60
O=C(NN=Cc1ccc(O)cc1O)c1ccccc1NS(=O)(=O)c1cccs1	ABHD4 inh 33 | ABHD4 confirm 36
CCN(C[C@H]1N[C@@](C)(C(=O)OC)[C@H]2C(=O)N(C)C(=O)[C@@H]12)C(=O)COc1ccccc1	none
CCOC(=O)/C=C/C(=O)OCc1csc(CC(=O)Nc2ccccc2C)n1	ABHD4 inh 30 | ABHD4 confirm 40
CC1SC(=S)N(c2ccc(N(C)C)cc2)C1=O (stereo not given)	ABHD4 inh 33 | ABHD4 confirm inactive
CCC(C)Sc1cc(-c2nc3ccc(C)cn3c2NCc2ccccc2)ccc1OC (stereo not given)	ABHD4 inh 43 | ABHD4 confirm 36
CCCCN1C(=O)C(=O)c2cc(Cl)ccc21	none
Cc1ccc(Nc2n[nH]c(=S)s2)cc1	none
c1nc(NCC2CC2)c2cc(-c3ccc4c(c3)OCO4)ccc2n1	none (no result: HTRA1 inh, TCR-CD3 inh)
CCCCOc1ccc(CSC(=N)N)cc1Cl	ABHD4 inh 38 | ABHD4 confirm inactive
CCOc1ccc(NC(=O)C(C)C(Cc2ccc(C)cc2)C(=O)O)cc1 (stereo not given)	none
CC(=O)C1C(=O)c2c(cccc2[N+](=O)[O-])C1=Nc1cccc(Cl)c1 (stereo not given)	ABHD4 inh 35.9 | ABHD4 confirm 60.7
Cc1[nH]nc2c1C(c1ccc(Br)cc1)N(Cc1ccccc1)C2=O (stereo not given)	none (no result: HTRA1 inh)
Cc1ccc(NC(=O)C(=O)NCCN2CCN(S(C)(=O)=O)CC2)cc1C	none
CCCCCOc1ccc(Br)cc1CSC(=N)N	ABHD4 inh 40 | ABHD4 confirm 49
CCCOc1ccccc1-n1sc2c(c1=S)-c1cc(OC)cc3c1N(C(=O)C3=O)C2(C)C	ABHD4 inh 34.6 | ABHD4 confirm 60.1
Cc1sc(N/N=C/c2ccco2)nc1-c1ccccc1	none
Oc1ccc2ccccc2c1/C=N/Nc1ccccc1	none
